Experimental data as given in paper PMC6839502 (Journal of Alzheimer's Disease, 2019).
Entries after “also recorded” stand apart in the source; their conditions may differ.

How the values were obtained:
[1] = tested on: plasma Aβ fragments; assay: Plasma Aβ fragments after single and multiple doses; type: in vivo, human; conditions: 275 mg, on Day 1
In short: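 Healthy adults, oral QD dosing versus placebo, Part B. Pre-dose blood was drawn on Days 1, 2, 4, 7, 10, and 14. Plasma Aβ1–40 was measured by DELFIA (LLOQ 12.1 pg/mL). Log change from baseline was analysed by mixed-model repeated measures: treatment, time, and their interaction as fixed effects, subject as random effect, and log baseline as covariate. Results were expressed as placebo-adjusted reduction.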

[2] = tested on: hERG; conditions: in vitro and in vivo preclinical safety and toxicology studies; cited from earlier work
[3] = tested on: BACE1 over BACE 2; conditions: fluorescence polarization (FP) assay; cited from earlier work
[4] = tested on: Cathepsin D (Cat D); conditions: FP assay; cited from earlier work
[5] = tested on: dogs; conditions: long-term toxicology / chronic dosing for up to 9 months; cited from earlier work

C[C@H]1C[C@H]2CSC(N)=N[C@@]2(c2nc(NC(=O)c3ccc(OC(F)F)cn3)cs2)CO1 [PF-06751979]
Maximum observed placebo-adjusted reduction in plasma Aβ1–40, multiple doses [1]: 88.3% | hERG inhibition [2]: weak hERG inhibition | Selectivity for BACE1 over BACE2 [3]: 6.4 fold | Selectivity over Cathepsin D [4]: ~2500 fold | Hair color (pigmentation) change [5]: did not reveal any evidence of hair color change; also recorded: did not reveal pigmentation changes
